Screening results (PubChem BioAssay)
This is a sample that favours compounds with a hit; in the whole collection about 4.2% have one here.
TAAR1 agonist – human TAAR1 agonists, primary screen, Fluo-8 calcium fluorescence, CHO RD-HGA16 cells. vehicle wells 0%, saturating PEA agonist 100%. activation, % at 3 µM. 360,000 compounds, 0.99% hits;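 active = activation above the mean activation of all test compounds in the run plus 3 SD, cut at about 38% in these data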
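Signal – calcium-sensitive Fluo-8 signal, excitation 470-495, emission 515-575 nm · System – RD-HGA16 (CHO) cells co-expressing Gα16 and hTAAR1 · Incubation – 17-24 h seeding, 75 min 37 °C dye, 30 min RT · Compound dosing – 3 µM single concentration · Repeats – no replicates (n 1)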
CHO parental Ca – ATP-evoked calcium signal inhibitors, parental CHO, primary screen, counter-screen for OX1R antagonist project, cell-based, fluorescence, Fluo-8 calcium dye; 330,000 compounds, 0.63% hits; inhibition, % at 5.6 µM; parental CHO-K1, ATP-induced calcium, Fluo-8 fluorescence;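 active = inhibition above that plate's mean sample inhibition plus 3 SD, cut at about 26% in these data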;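 also: 0% = ATP-challenged DMSO wells and 100% = DMSO wells without ATP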
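Material – parental CHO cells · Reagent – ATP stimulus · Compound – single nominal dose of 5.6 µM per compound · Detection – Fluo-8 fluorescence · Read-out basis – percent inhibition of calcium signal · Controls – ATP-challenged DMSO wells low, unchallenged DMSO wells high · Repeats – no replicates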
OX1R antag-1 – antagonists of human orexin 1 receptor (OX1R) | Orexin/Hypocretin receptor type 1 (Homo sapiens), O43613 | OX1R-expressing cells, FRET antagonist read-out | inhibition, % at 6.6 µM | 330,000 compounds, 1.8% hits | AID 485270, 2010; in the data active = inhibition mostly above about 38%, no sharp cut-off; inactive = mostly below about 40%;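 also: 0% = agonist challenge alone and 100% = reference antagonist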
Target sequence (O43613 whole entry, looked up): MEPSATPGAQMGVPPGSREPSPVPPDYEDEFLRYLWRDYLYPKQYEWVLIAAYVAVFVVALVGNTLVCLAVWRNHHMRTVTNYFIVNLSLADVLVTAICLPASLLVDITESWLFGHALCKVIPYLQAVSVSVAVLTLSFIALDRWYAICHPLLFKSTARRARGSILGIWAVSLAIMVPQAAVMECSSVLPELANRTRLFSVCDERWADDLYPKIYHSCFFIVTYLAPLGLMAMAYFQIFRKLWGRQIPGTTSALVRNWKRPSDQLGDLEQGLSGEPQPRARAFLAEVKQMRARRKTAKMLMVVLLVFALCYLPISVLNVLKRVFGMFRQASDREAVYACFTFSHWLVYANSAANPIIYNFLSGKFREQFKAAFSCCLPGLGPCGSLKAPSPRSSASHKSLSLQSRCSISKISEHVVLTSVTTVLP
TAAR1 antag – human TAAR1 antagonists, primary screen, Fluo-8 calcium fluorescence, CHO RD-HGA16 cells; antagonist; inhibition, % at 3 µM; 360,000 compounds, 1.5% hits; AID 624466, 2012;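 active = inhibition above a per-plate cutoff, the mean inhibition of test compounds on that plate plus 3 SD, cut at about 49% in these data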;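 also: 0% = DMSO plus EC80 beta-PEA response and 100% = DMSO alone without agonist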
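Test system – hTAAR1-expressing CHO RD-HGA16 cells, Gα16-coupled · Reagent – β-PEA at EC80 concentration, post-compound challenge · Compound dosing – 3 µM, single point · Timing – 140 s kinetic read after compound, 140 s after agonist · Detection – Fluo-8 intracellular calcium dye fluorescence, real-time kinetic reads · Control set – DMSO and EC80 PEA controls · Repeats – n of 1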
OX1R antag-2 – OX1R (HCRTR1) antagonists, primary screen, fluorescence, CHO/OX1R cells, Fluo-8 calcium, orexin A | Fluo-8 calcium fluorescence | inhibition, % at 5 µM | 330,000 compounds, 0.43% hits | AID 434989, 2010;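 active = inhibition above its plate's threshold, mean inhibition of all tested compounds on the plate plus 3 SD, cut at about 37% in these data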;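 also: 0% = orexin A challenge wells and 100% = SB-334867-A antagonist wells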
GalR3 antag – GalR3 antagonists in HEK293 cells, primary screen, cell-based, fluorescence readout | Galanin receptor type 3 (Homo sapiens), O60755 | HEK293 GalR3-CNG cAMP membrane potential fluorescence; galR3 body fused to GalR1 C-terminus | inhibition, % at 3 µM | 360,000 compounds, 0.44% hits;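 active = inhibition above the screen-wide average plus 3 SD, cut at about 13% in these data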;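 also: forskolin and galanin both at EC90 stimulate the cells; cAMP rise reported by CNG channel membrane potential dye signal; 0% = forskolin plus galanin with DMSO and 100% = forskolin alone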
* hit, by the source's call; / = no result shown.

SMILES | TAAR1 agonist | CHO parental Ca | OX1R antag-1 | TAAR1 antag | OX1R antag-2 | GalR3 antag
O=C(NC12CC3CC(CC(C3)C1)C2)c1ccc(N2CCNCC2)c([N+](=O)[O-])c1 | 10 | 0 | 6 | -19 | -11 | -1
N#Cc1ccc(-c2ccccc2)nc1SCC(=O)c1cccc(Cl)c1 | 8 | 3 | 4 | -3 | -2 | -5
Brc1ccc(N/N=C(/N=Nc2nn[nH]n2)c2ccccc2)cc1 | 4 | -8 | 47* | 19 | -9 | -7
O=S(=O)(NCC1CCCO1)c1ccc(-c2ccc(Cl)cc2)cc1 (stereo unspecified) | 4 | 36* | 24 | 14 | 20 | -7
Cc1ccc(C)c(NC(=O)N2CCCCCC2)c1 | 2 | -5 | 2 | -29 | -23 | 3
Cc1cccc(/C=C\c2nc3ccccc3c(=O)[nH]2)c1 | 2 | -15 | 46 | 4 | -15 | -7
COCCCNC(=S)N1CCN(c2nc(-c3ccc(Cl)cc3)cs2)CC1 | 4 | / | / | 62* | / | -7
COc1ccc(CN(C)C(=O)[C@H](Cc2ccccc2)NC(=O)c2ccco2)c(OC)c1 | 21 | -19 | 15 | 40 | -11 | -1
COCCn1c(N)c(N(Cc2ccccc2)C(=O)c2ccc(-c3ccc(Cl)cc3)o2)c(=O)[nH]c1=O | 4 | -33 | 38 | 6 | -38 | 1
Cc1ccc(-c2noc(CN(C(=O)C(c3ccccc3)c3ccccc3)C(C)C)n2)cc1 | 3 | 52* | 24 | 9 | 14 | -7
COc1ccc(C2=CC(=O)N(Nc3ccccc3)C2=O)cc1 | 33 | 6 | 20 | -3 | 5 | -6
O=C(c1ccco1)N1CCN(C(=O)c2ccco2)CC1 | 0 | / | / | -23 | / | -5
COC(=O)C1=C(O)/C(=C/c2cccc(OC)c2O)N=C1C | 0 | 14 | 63* | -16 | -16 | 6
CCC(=O)C1CCCN(C(=O)CCc2nnc(-c3ccc(C(C)=O)s3)o2)C1 (stereo unspecified) | 1 | -10 | 38* | -4 | -14 | 1
COc1ccc(C)cc1Nc1n[n+](-c2ccccc2)c(-c2c(Cl)cccc2Cl)s1 | 29 | 38* | 44 | -1 | 2 | -9
N#Cc1ccccc1CCN1C(=O)c2ccccc2C1=O | 2 | -7 | 9 | -8 | -34 | -6
Oc1ccc(Cl)cc1CNCc1ccc(Cl)nc1 | 40* | -14 | -3 | 12 | -15 | -7
Nc1nc(SCC(=O)c2ccc([N+](=O)[O-])cc2)n[nH]1 | 2 | -9 | 49* | 10 | -5 | -4
O=C(O)c1ccc(N/N=C/c2cc(Br)cs2)cc1 | 38* | 8 | -5 | 7 | 3 | -7
CCCCNC(=O)CSc1nc(O)c(Cc2ccc(OC)cc2)c(=O)[nH]1 | 2 | -2 | 10 | 2 | -8 | 4
O=C(O)c1ccccc1C(=O)NCCCCCCNC(=O)c1ccccc1C(=O)O | 2 | -9 | 0 | 4 | -13 | -11
CCN(CC)S(=O)(=O)c1ccc(N2CCN(c3ccccc3OC)CC2)c(N)c1 | 4 | 61* | 38 | 26 | 6 | -7
O=C(/C=C/c1ccc([N+](=O)[O-])s1)N1CCCCC1 | 1 | -25 | 74* | -1 | -31 | -8
Cc1ccccc1C(=O)N1CCC2CC1c1cc(-c3ccc(F)cc3)ccc12 (stereo unspecified) | 0 | / | / | 59* | / | -2
O=C(NCC1CCCN1S(=O)(=O)c1ccccc1)c1cccc(Cl)c1 (stereo unspecified) | 2 | -4 | 60* | -9 | -7 | 5
SMILES | TAAR1 agonist | CHO parental Ca | OX1R antag-1 | TAAR1 antag | OX1R antag-2 | GalR3 antag
CC1=C(C(=O)N(C)C)CC(CC(=O)NCCc2ccccn2)C(=O)N1Cc1ccc(C(C)(C)C)cc1 (stereo unspecified) | 11 | / | / | 2 | / | -6
CC(NC(=O)C(=O)N1CCCCC1)C(c1cccs1)N1CCN(c2ccc(F)cc2)CC1 (stereo unspecified) | 1 | -14 | 6 | -15 | -22 | -6
COc1cc(NC(=O)C2CCCN(S(=O)(=O)c3cccc4nsnc34)C2)cc(OC)c1 (stereo unspecified) | 9 | -5 | 48* | 18 | -9 | -2
CCCCOC(=O)C1=C(C)Nc2ncnn2C1c1cc(OC)c(OC)cc1OC (stereo unspecified) | 3 | -15 | 14 | 4 | -15 | 1
COc1cc(/C=N/Nc2ccc(Cl)c(C(=O)O)c2)ccc1OC(=O)c1ccco1 | -2 | -16 | 6 | -19 | -14 | -4
CCOc1ccc(Cn2c(C)nc([N+](=O)[O-])c2SCC(O)CCl)cc1[N+](=O)[O-] (stereo unspecified) | 9 | -11 | 8 | -5 | -10 | 1
Cc1ccccc1C(=O)c1cn[nH]c1-c1ccccc1O | 0 | -5 | 15 | -17 | -11 | -5
CNc1nc(-c2ccc3c(c2)CCN3C(=O)c2ccccc2F)cs1 | 2 | / | / | 53* | / | -5
CCc1ccc(Nc2n[n+](-c3ccccc3)c(-c3ccc(N(CC)CC)cc3)s2)cc1 | 50* | 45* | 25 | 50* | 29 | -2
Cc1ccc(S(=O)(=O)N2CCCC2CNC(=O)c2ccc(F)c(F)c2)cc1 (stereo unspecified) | -1 | -25 | 70* | -18 | 16 | -5
CC(C)n1c(NCCc2ccccc2)nc2c1c(=O)n(C)c(=O)n2C | 19 | 39* | 27 | 25 | 7 | -4
CCOc1ccc(OCCSc2nc3ccccc3[nH]2)cc1 | 17 | 3 | 20 | 30 | -14 | -11
C/C(=N\NC(=O)c1ccccc1)c1cc2cc([N+](=O)[O-])ccc2oc1=O | 10 | 6 | 36 | -11 | -40 | 0
CC(C)OC(=O)c1nnn(-c2nonc2N)c1CSc1ccccn1 | 2 | -4 | 11 | 0 | -12 | -3
COc1ccccc1C(=O)Nc1ccc(S(=O)(=O)N2CCCCC2c2cccnc2)cc1 (stereo unspecified) | 5 | -11 | 24 | 16 | -9 | 6
CCCN(CC(=O)Nc1ccccc1OC)C(=O)c1ccc(S(=O)(=O)Nc2ccccc2OC)cc1 | 7 | / | / | 19 | / | -6
CC1(C)CC[C@]2(C(=O)O)[C@H](O)C[C@]3(C)C(=CCC4[C@@]5(C)C[C@H](O)[C@H](O)[C@@](C)(CO)C5CC[C@]43C)[C@@H]2C1 (stereo partly specified) | 1 | 74* | 7 | -22 | 24 | -5
Cc1sc2ncnc(N3CCC(C(=O)NNC(=O)c4ccccc4Cl)CC3)c2c1C | 9 | -8 | 8 | 9 | -16 | 3
O=c1cc(-c2ccc(O)cc2)oc2c1ccc1ccccc12 | 7 | -3 | 44* | 13 | -5 | -9
